Where “and” joins values, the source holds several entries; their conditions need not be identical. Identical values can stand only once.
Legend:
[1] = Safety and tolerability, SAD study; assay type: in vivo, human; conditions: healthy volunteers, single oral dose up to 600 mg
Outline: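 First-in-human, single-centre, randomised, double-blind, placebo-controlled interleaved-cohort study: 17 healthy men and women in 2 cohorts with 4 periods each. Single oral doses from 1 to 600 mg given fasted, at least 14 days apart. Safety and tolerability assessed before and after dosing and at various time points.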

[2] = Population compartmental PK model; assay type: in vivo, human
Outline: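 Pooled first-dose plasma concentrations (816 samples) from 39 healthy volunteers, SAD (fasted 1–600 mg; fed 100 mg) and MAD (fed 50–200 mg). Analysed in NONMEM 7.3 with ADVAN9 and first-order conditional estimation. 1- and 2-compartment models tested, with first-order absorption with or without lag time or transit compartments. IIV log-normal. Visual predictive checks used 500 simulations. Reported as estimate (% RSE).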

[3] = Solubility; assay type: physicochemical
[4] = BCS/BDDCS classification and permeability; assay type: physicochemical
[5] = Single ascending dose; assay type: in vivo, human
Outline: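 SAD study in healthy volunteers: micronised drug in hard-gelatine capsules without excipients, given orally after an overnight fast of at least 8 h (1, 3, 30, 100, 300, 600 mg), or 100 mg after a high-fat high-calorie breakfast. Plasma (K3EDTA) sampled 0.5–48 h after dosing and assayed by LC-MS/MS (1.00–1000 ng/mL). Parameters derived by noncompartmental analysis.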

[6] = Safety and tolerability, MAD study; assay type: in vivo, human; conditions: healthy volunteers, doses up to 200 mg BID for 7 days
Outline: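 Single-centre, randomised, double-blind, placebo-controlled MAD study: 22 healthy men and women dosed with food, single dose on day 1, then BID (50, 100, 200 mg) or OD (100 mg) on days 3–9. Active and placebo assigned 6:3. Safety and tolerability assessed before and after dosing and at various time points.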

[7] = Multiple ascending dose; assay type: in vivo, human
Outline: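 MAD study in healthy men and women: oral doses of 50, 100 or 200 mg or placebo (6:3), given with food; first dose on day 1. Plasma (K3EDTA) sampled 0.5–48 h after the first dose. Test compound measured by liquid–liquid extraction and LC-MS/MS, calibration range 1.00–1000 ng/mL. Linearity judged from dose-normalised concentration–time profiles.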

[8] = Excretion after intravenous dose in rats; assay type: in vivo; conditions: data held on files at Roche
[9] = target: human P‐gp (Homo sapiens, UniProt P08183); assay: In vitro P-gp transport studies; assay type: in vitro ADME; conditions: up to RO5459072 concentrations of 100 μM; data held on files at Roche
[10] = tested on: metabolic enzyme; assay: In vitro enzymology studies, time-dependent metabolic enzyme inhibition; assay type: in vitro ADME; conditions: RO5459072 and its metabolites; data held on files at Roche
[11] = tested on: cathepsin‐S; assay: Inhibition of cathepsin-S enzyme activity throughout the dosing interval; assay type: in vivo, human; conditions: 50 mg dose
[12] = interindividual variability, CV% (% RSE) [shrinkage]

Sequence of human P‐gp (P08183 whole entry): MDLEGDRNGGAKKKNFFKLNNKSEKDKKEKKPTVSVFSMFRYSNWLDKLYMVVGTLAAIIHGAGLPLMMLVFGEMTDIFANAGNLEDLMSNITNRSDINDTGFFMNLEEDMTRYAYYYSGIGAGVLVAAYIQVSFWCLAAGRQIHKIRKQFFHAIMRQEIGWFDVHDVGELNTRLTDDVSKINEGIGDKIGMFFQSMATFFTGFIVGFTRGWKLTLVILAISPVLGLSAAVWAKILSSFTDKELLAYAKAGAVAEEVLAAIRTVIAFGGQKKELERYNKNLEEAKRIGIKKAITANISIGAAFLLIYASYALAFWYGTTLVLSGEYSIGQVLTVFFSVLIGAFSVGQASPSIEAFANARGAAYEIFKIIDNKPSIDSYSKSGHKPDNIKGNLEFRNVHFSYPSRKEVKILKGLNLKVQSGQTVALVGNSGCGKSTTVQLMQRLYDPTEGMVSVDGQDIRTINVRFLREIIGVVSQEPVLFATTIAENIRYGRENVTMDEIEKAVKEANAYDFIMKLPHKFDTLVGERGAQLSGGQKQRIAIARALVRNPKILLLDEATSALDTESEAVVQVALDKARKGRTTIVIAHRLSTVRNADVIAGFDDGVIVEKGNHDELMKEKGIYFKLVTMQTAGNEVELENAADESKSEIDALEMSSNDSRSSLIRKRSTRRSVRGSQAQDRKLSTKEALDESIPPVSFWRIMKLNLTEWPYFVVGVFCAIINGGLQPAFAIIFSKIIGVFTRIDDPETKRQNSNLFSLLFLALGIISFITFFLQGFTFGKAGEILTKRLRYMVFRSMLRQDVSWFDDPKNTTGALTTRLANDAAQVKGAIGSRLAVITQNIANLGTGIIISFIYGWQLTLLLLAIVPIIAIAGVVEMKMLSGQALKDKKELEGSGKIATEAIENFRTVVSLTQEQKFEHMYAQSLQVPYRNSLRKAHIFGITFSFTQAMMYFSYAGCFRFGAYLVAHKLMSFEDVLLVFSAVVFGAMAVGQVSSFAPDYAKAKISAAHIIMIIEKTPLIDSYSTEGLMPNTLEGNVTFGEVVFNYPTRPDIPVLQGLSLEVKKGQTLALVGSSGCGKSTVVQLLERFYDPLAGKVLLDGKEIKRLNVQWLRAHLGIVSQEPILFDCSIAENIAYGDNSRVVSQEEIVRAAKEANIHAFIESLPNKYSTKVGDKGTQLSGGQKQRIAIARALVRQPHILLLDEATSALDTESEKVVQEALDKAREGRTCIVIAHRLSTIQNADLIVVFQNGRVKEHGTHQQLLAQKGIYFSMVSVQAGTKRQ

Cn1cc(-c2ccc(S(=O)(=O)[C@@H]3C[C@@H](C(=O)NC4(C#N)CC4)N(C(=O)C4(C(F)(F)F)CC4)C3)c(C(F)(F)F)c2)cn1 [RO5459072]
tolerability [1]: similarly tolerated to placebo | CL/F, apparent total clearance ([2]; fasted and fed conditions, estimate (% RSE)): 9.38 (3.65) L h^−1 | kaFaPI, first-order absorption rate constant of the proximal intestine ([2]; fasted, doses > 3 mg (10 to 600 mg), estimate (% RSE)): 2.05 h^−1 and 2.05 (6.29) h^−1 | kaFaDI, first-order absorption rate constant of the distal intestine ([2]; fasted, doses > 3 mg, estimate (% RSE)): 0.065 h^−1 and 0.065 (9.31) h^−1 | apparent fraction of the total dose absorbed from the distal intestine ([2]; fasted, on average for doses between 10 and 600 mg): ~ 16% | IIV of D50 [2, 12]: 38.5% (27.3) [40.9%] CV% | IIV of FFaDI [2, 12]: 32.1% (38.9) [41.0%] CV% | IIV of Vc/F [2, 12]: 24.0% (15.0) [14.6%] CV% | IIV of kaFaPI for doses > 3 mg [2, 12]: 33.8% (13.8) [2.44%] CV% | IIV of kaFe [2, 12]: 39.2% (14.8) [4.21%] CV% | solubility [3]: < 20 µg/mL | Biopharmaceutics Classification System class [4]: 2 | permeability [4]: highly permeable | Tmax ([5]; both, human, plasma, oral, 100 mg, Tmax, fed): 5 h | half-life ([5]; both, human, plasma, oral, 600 mg, noncompartmental analysis apparent terminal half-life, fasted, highest doses between 100 and 600 mg): 13 to 16 h | increase in systemic exposure with dose ([5]; fasted, doses <10 mg): more than dose proportional | increase in systemic exposure with dose ([5]; fasted, doses >30 mg): less than dose proportional | Tmax delay fed versus fasted ([5]; fed later than fasted): approximately 1 hour | decrease of estimated average half-life by food (noncompartmental analysis) ([5]; fed versus fasted): approximately 4 hours | tolerability [6]: tolerated similarly to placebo | half-life ([7]; both, human, plasma, oral, average estimated terminal half-lives, fed, 50 mg, 100 mg, 200 mg doses): 8 to 10 h | PK linearity ([7]; fed condition from 50 to 100 mg): linear | fraction of dose found unchanged in the faeces [8]: 50% | saturability of human P-gp [9]: not saturable | time-dependent metabolic enzyme inhibition [10]: absence | inhibition of cathepsin-S enzyme activity in average throughout the dosing interval [11]: about 93%

— paper PMC8451882 (British Journal of Clinical Pharmacology, 2021)
